Compound activity as filed in PubChem BioAssay.
PDI inh – inhibitors of human protein disulfide isomerase. inhibition, % at 10 µM. PDI insulin aggregation turbidity, A650, 90 min. P07237. 350,000 tested, 0.052% active;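 active = mean inhibition across replicates of 30% or more, whatever share of single replicates reach that level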
FGF22 binding – binders of recombinant human FGF22 by thermal shift | AID 651658 | activity (Tm shift, normalised), % at 9.99 µM | SYPRO orange fluorescence; percent of sucrose octasulfate shift, DMSO zero | Q9HCT0 | 340,000 tested, 1.5% active;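 active = mean Tm shift, scaled 0 neutral to 100 positive control, at about 1.3% or above, every replicate too, limit read from the data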
ARNT-TACC3 inh – ARNT/TACC3 interaction disruption; AlphaScreen His-ARNT PAS-B/GST-TACC3 binding, luminescence; TACC3 fragment carries E629A point mutation; inhibition, % at 9.99 µM; 390,000 tested, 0.66% active; AID 623870;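 active = mean inhibition of replicates at least 50% and at least half of replicates each reaching 50%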
FN deposition inh – fibronectin deposition inhibition; AH1F fibroblasts, Alexa488-fibronectin deposition fluorescence, overnight; inhibition, % at 12.6 µM; 350,000 tested, 0.086% active;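 active = mean inhibition across replicates of 30% or more, regardless of how many single replicates reach that level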
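Material – AH1F fibroblast monolayer, labelled fibronectin deposition · Reagent – labelled fibronectin 24 nM · Timing – 1 h adhesion, overnight exposure · Measured by – fluorescence at 485 nm excitation, 525 nm emission · Read-out – inhibition of fibronectin deposition signal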
ERp5 block – inhibitors of human ERp5; Q15084; ERp5 insulin aggregation, absorbance 650 nm, 90 min; inhibition, % at 9.99 µM; 350,000 tested, 0.05% active; AID 651711;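 active = mean replicate inhibition above about 25%, with every replicate also reaching it, limit read from the data, passing the limit was not always enough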
MLL AF4-AF9 inh – blocks AF4 peptide binding to human AF9. P42568. AlphaScreen, biotin-AF4 peptide binding to FLAG-AF9. inhibition, % at 10 µM. 350,000 tested, 0.47% active. AID 651704;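 active = every replicate reaching a set inhibition limit, whatever the replicate mean, cut at about 25% in these data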
Hits are given with their value; – = inactive; · = no result shown. Compounds with a hit are over-represented: about 2.1% of the library has one in this group of screens.

SMILES | PDI inh | FGF22 binding | ARNT-TACC3 inh | FN deposition inh | ERp5 block | MLL AF4-AF9 inh
COc1ccccc1NC(=O)N1CCCCN2[C@H](CO)[C@@H](c3ccc(C#CC4CC4)cc3)[C@H]2C1 | · | · | · | · | – | 25
CC(C)(C)[S@@](=O)N1Cc2cc(C(=O)NCc3ccccc3F)nc(-c3cccc(-c4cncnc4)c3)c2[C@H]1CCO | · | – | – | 31.0 | – | –
Cc1cc(=O)c2c(N(C)C)cccc2[nH]1 | – | – | · | – | – | 32
COc1ccc2c3c(n(C)c2c1)[C@@H](CO)N(C)CC31CCN(S(=O)(=O)c2cccs2)CC1 | · | – | · | · | – | –
COc1ccccc1NC(=S)NN=C(C)c1ccccn1 | – | – | 65 | – | – | –
C[C@@H]1CN([C@H](C)CO)C(=O)c2cccc(NC(=O)c3cnccn3)c2O[C@H]1CN(C)CC1CCCCC1 | · | – | – | · | – | –
CCc1ccc(OCC(=O)NN2Cc3ccccc3C2=N)cc1 | – | 43.3 | – | – | – | –
CCOC(=O)c1ccc2ncc(C(=O)OCC)c(Nc3ccc(N4CCOCC4)cc3)c2c1 | – | – | – | – | – | 25.6
c1cn(CCCNC2=NCCCCC2)cn1 | – | · | 97 | – | · | ·
NS(=O)(=O)c1ccc(N=Nc2c[nH]c(=O)c(O)c2)cc1 | – | – | 52 | – | – | –
c1cn(CCCNC2CCCCCCC2)cn1 | – | – | – | – | – | –
CC(=O)c1cccc(NC(=O)CSc2n[nH]c(=O)n2C2CC2)c1 | – | 43.1 | – | – | – | –
N=C(N)c1ccc(Cl)cc1 | – | – | – | – | – | –
COC(=O)C[C@@H]1C[C@@H]2c3cc(NC(=O)Nc4ccc(C(F)(F)F)cc4)ccc3O[C@@H]2[C@H](CO)O1 | · | – | – | – | – | –
CCOC(=O)CC1(C)Sc2ccccc2N1S(=O)(=O)c1ccc(C)cc1 (stereo not given) | · | 43 | · | – | – | –
O=C(NCc1ccccc1)C(c1ccco1)N(C(=O)c1csnn1)C1CC1 (stereo not given) | – | – | – | – | – | 41.0
O=[N+]([O-])c1ccc(Cc2ccccn2)cc1 | – | – | – | – | – | –
C[C@@H]1CCCCO[C@@H](CN(C)C(=O)C2CCCCC2)[C@@H](C)CN([C@H](C)CO)C(=O)c2cc(NC(=O)Cc3ccccc3)ccc2O1 | · | – | – | · | – | –
O=C(NCc1ccccc1)[C@@H]1N[C@@H]2c3ccc(-c4ccccc4)c(=O)n3C[C@@H]2[C@H]1CO | · | – | – | · | · | –
CCOc1cccc(-c2cc(N3CCN(CCO)CC3)n3nccc3n2)c1 | – | – | · | – | – | –
CCCC#Cc1ccc([C@H]2[C@@H](C#N)N(C(=O)C3CCCC3)[C@@H]2CO)cc1 | · | – | – | – | – | –
C[C@@H]1CN([C@H](C)CO)C(=O)c2cc(C#CCN(C)C)cnc2O[C@@H]1CN(C)C(=O)c1cnccn1 | · | – | – | · | – | –
Cc1ccc(C(=O)N/C(=C\c2cccc([N+](=O)[O-])c2)C(=O)Nc2cccc(C(=O)O)c2)cc1 | – | – | – | – | – | –
CC(C(=O)c1ccccc1)C(O)c1ccccn1 (stereo not given) | – | 44 | · | – | – | –
O=C(NC(=S)Nc1ccc(CN2CCCCC2)cc1)c1ccco1 | – | 43 | – | – | – | –
SMILES | PDI inh | FGF22 binding | ARNT-TACC3 inh | FN deposition inh | ERp5 block | MLL AF4-AF9 inh
COc1cc(/C=C/C(=O)OCC(=O)NC(=O)NC(C)(C)C)ccc1O | – | – | – | – | – | –
Nc1nc(NC(=O)Cc2ccccc2)nn1-c1ccccc1 | – | · | 48 | · | · | ·
CCCNC(=O)N1C[C@H]2[C@@H](c3ccccc31)[C@@H](CO)N2Cc1ccc(F)cc1 | · | – | – | · | – | –
CCOC(=O)C(C)Sc1ncc(OC)c(Sc2ccc(Cl)cc2)n1 (stereo not given) | – | · | – | – | · | ·
C[C@@H]1CN([C@H](C)CO)C(=O)c2cc(NC(=O)Nc3ccc(F)cc3)ccc2O[C@@H](C)CCCCO[C@H]1CN(C)C(=O)c1ccccc1 | · | · | · | · | – | –
O=C(C[C@H]1CC[C@@H]2[C@H](COC[C@H](O)CN2C(=O)Nc2cc(Cl)cc(Cl)c2)O1)NCC1CCCCC1 | · | – | – | – | – | –
